Tested on: Plasmodium yoelii
Assay: NOVARTIS: Antimalarial liver stage activity measured as reduction in Plasmodium yoelii schizont area in HepG2-A16-CD81 cells by immuno-fluorescence, and median schizont size at 10uM compound concentration
Type: functional, organism-based
Conditions: for IC50: Plasmodium yoelii, HepG2-A16-CD81
Summary of the method: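 Host and parasite nuclei stained with Hoechst 33342, parasites with αPyHSP70 antibody; 25 images per well by high-content imaging; median parasite (schizont) area measured by automated image analysis, ~50 schizonts per experiment, two or more independent experiments.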

| Compound | Schizont size | IC50 |
| --- | --- | --- |
| O=C(Nc1ccc(-c2nc3cc(NC(=O)c4ccc(Br)o4)ccc3[nH]2)cc1)c1ccc(Br)o1 | 101.14 um | 0.812 µM |
| CCN1CCN(c2c(C(=O)c3ccccc3)cnc3cc(OC)c(OC)cc23)CC1 | 89.76 um | 0.367 µM |
| CCC(C)(C)c1ccc(OCCOCC[n+]2ccccc2)c(C(C)(C)CC)c1.[Cl-] | 13.88 um | 0.0962 µM |
| Cl.Fc1ccc(Nc2nc(NCc3ccco3)c3ccccc3n2)cc1 | 45.3 um | 0.0749 µM |
| CCOc1ccc(Nc2nc(NCc3ccco3)c3ccccc3n2)cc1 | 75.78 um | 0.105 µM |
| COc1ccc2[nH]c(=O)c(CN(C(=S)Nc3ccccc3OC)C3CCCC3)cc2c1 | 157.5 um | > 9.74 µM |
| CCN(CC)c1ccc(NC(=O)c2cccs2)cc1 | 54.07 um | 0.396 µM |
| O=C(c1cccc([N+](=O)[O-])c1)c1ccc(Cl)c(Cl)c1 | 108.65 um | 3.81 µM |
| O=C(c1ccc([N+](=O)[O-])cc1)c1ccc(Cl)c(Cl)c1 | 109.39 um | 1.64 µM |
| COc1ccccc1-n1c(C=Cc2cc(Br)ccc2O)nc2ccccc2c1=O |  | 4.59 µM |
| Cc1ccc2cc(C)c(Nc3ccc(Cl)cc3)nc2c1 | 42.06 um | 0.148 µM |
| Br.O=C(Cn1ccc(=NCc2ccccc2)cc1)c1ccc(I)cc1 | 44.99 um | 0.825 µM |
| COc1cccc(CNC(=O)C2CNCC2c2ccc(C(F)(F)F)cc2)c1 (stereo not given) |  | 0.857 µM |
| O=c1c2c([nH]c3ccccc13)CCCCCC2 | 42.48 um | 0.727 µM |
| Cc1cccc(C)c1N(CC(=O)NCc1ccco1)S(C)(=O)=O | 194.24 um | > 10 µM |
| CC(Oc1ccc(Cl)cc1Cl)c1nc(-c2ccc(NC(=O)c3ccco3)cc2)no1 (stereo not given) | 28.18 um | 0.154 µM |
| CCOc1ccc2[nH]c(=O)c(CN(CCN(CC)CC)C(=S)NCCCN(CC)CC)cc2c1 | 120.76 um | 2.17 µM |
| CC[n+]1c(/C=C/C=C2\N(C)c3ccccc3C2(C)C)n(-c2ccccc2)c2cc(Cl)ccc21 | 12.53 um | 0.0136 µM |
| Cc1ccc(NC(=O)C2C3C=CC4(O3)C2C(=O)N(CCCN2CCOCC2)C4C(=O)NC2CCCC(C)C2C)cc1Cl.Cl (stereo not given) | 196.54 um | > 10 µM |
| N#Cc1c2c(c(N3CCN(c4ccccn4)CC3)n3c1nc1ccccc13)CCC2 | 174.41 um | > 10 µM |
| COc1ccc(C(c2ccc(N(C)C)cc2)c2ccc(N(C)C)cc2)cc1 | 172.95 um | > 10 µM |
| CCOc1ccc(N2C(N)=NC(N)=NC2(C)C)cc1.Cl | 35.59 um | 0.0468 µM |
| CCCCN1C=CC=C/C1=C\c1sc2ccccc2[n+]1CC | 18.47 um | 0.0109 µM |
| COC(=O)c1ccc(C2C3=C(O)CC(c4ccco4)CC3=Nc3ccccc3N2C(=O)c2ccccc2)cc1 (stereo not given) | 140.38 um | > 4.78 µM |
| COc1ccc(CN2CCOc3ccc(C(C)(O)CN(C)C)cc3C2)cc1C (stereo not given) | 87.05 um | 0.0675 µM |
| CCc1nc(N)nc(N)c1-c1ccc(Cl)cc1 [PYRIMETHAMINE] | 37.58 um | 0.00215 µM |
| CC(C)NCC(O)Cn1c2ccc(Cl)cc2c2cc(Cl)ccc21 (stereo not given) | 88.41 um | 2.97 µM |

| Compound | Schizont size | IC50 |
| --- | --- | --- |
| c1ccc(-c2cc(N3CCN(c4ccccn4)CC3)nc(-c3ccccn3)n2)nc1 | 24.32 um | 0.0175 µM |
| COc1ccc(Nc2cc(C)nc(NCc3ccccc3)n2)cc1 | 57.82 um | 0.636 µM |
| CC(=O)Nc1nc(C)c(-c2csc(Nc3ccc(C)cc3)n2)s1 | 104.48 um | 1.89 µM |
| Cl.Fc1ccccc1Nc1nc(NCc2ccccc2)c2ccccc2n1 | 37.58 um | 0.69 µM |
| OC(CNC1CCCCC1)Cn1c2ccccc2c2ccccc21 (stereo not given) | 143.41 um | 3.92 µM |
| Cc1nc([P+](c2ccccc2)(c2ccccc2)c2ccccc2)c(N2CCCCC2)o1 | 25.57 um | 0.0824 µM |
| COc1ccc2nc(C)cc(Nc3ccc(Oc4ccc5ccccc5c4Cl)c(Cl)c3)c2c1 | 31 um | 0.114 µM |
| C=CCc1c(C)nc2ccc(Br)cc2c1O | 32.46 um | 0.181 µM |
| C[C@@H]1C[C@@H]([C@H](O)CC2CC(=O)NC(=O)C2)C(=O)[C@@H](C)C1 [CYCLOHEXIMIDE] | 14.61 um | 0.0781 µM |
| CC1(C)N=C(N)N=C(N)N1c1ccc(F)cc1.Cl | 38.93 um | 0.0189 µM |
| OC1=C2C(=Nc3ccccc3SC2c2ccccc2)c2ccccc21 (stereo not given) | 28.39 um | 0.0937 µM |
| CCc1cc2c(cc1-c1csc(NC(=N)N)n1)C(C)(C)CCC2(C)C | 92.27 um | 2.9 µM |
| O=C(Nc1c2ccccc2nc2ccccc12)c1cc(Cl)ccc1O | 43.52 um | 0.181 µM |
| CC1CC(N(C(=O)c2ccc(Cl)cc2Cl)c2ccccc2)c2ccccc2N1C(=O)c1ccc(Cl)cc1 (stereo not given) | 110.64 um | 3.64 µM |
| CCC(Sc1nnc(-c2ccc(C)cc2)c(-c2ccc(C)cc2)n1)C(=O)NCCOC (stereo not given) | 42.59 um | 0.303 µM |
| COc1ccc(-c2n(C)c3ccccc3[n+]2CC(=O)OC2CC(C)CCC2C(C)C)cc1.[Cl-] (stereo not given) | 14.3 um | 0.156 µM |
| OC1=C2C(=Nc3ccccc3SC2c2ccco2)c2ccccc21 (stereo not given) | 31.63 um | 0.113 µM |
| COc1cccc(NC(=O)Cn2c(C)c(C#N)c3ccccc32)c1 | 134.12 um | > 9.96 µM |
| CCCn1c(-c2cccc(Br)c2)nc2ccccc21 | 198.63 um | > 8.91 µM |
| c1ccc(CNc2nc(Nc3ccccc3)nc3ccccc23)cc1 | 29.85 um | 0.153 µM |
| Cc1ccnc(NC(c2ccc3ccccc3c2)c2ccc3cccnc3c2O)c1 (stereo not given) | 26.72 um | 0.556 µM |
| COC(=O)C1=C(C)NC2=C(C(=O)CC(c3ccccc3Cl)C2)C1c1ccc([N+](=O)[O-])cc1 (stereo not given) | 61.06 um | 0.842 µM |
| Cc1ccc(-c2cn3c([n+]2-c2ccc(C)cc2)CCCCC3)cc1 | 27.24 um | 0.146 µM |
| Cc1nc2ccccc2c(O)c1CC=C(Cl)Cl | 43.21 um | 0.13 µM |
| COc1ccccc1CNC(=O)c1nn(-c2ccc(Cl)cc2)c(=O)c2ccccc12 |  | > 10 µM |
| Nc1nonc1-n1nnc(C(=O)NN=Cc2ccc(F)c(Br)c2)c1-c1ccc([N+](=O)[O-])cc1 | 246.12 um | > 10 µM |
| Cl.OCCNc1nc(Nc2ccccc2)nc2ccccc12 | 62.1 um | 0.0479 µM |

| Compound | Schizont size | IC50 |
| --- | --- | --- |
| CCN(c1ccccc1)S(=O)(=O)c1ccc(F)c(C(=O)Nc2c(C)cccc2C)c1 | 234.32 um | > 10 µM |
| CC1(C)N=C(N)N=C(N)N1c1ccc(I)cc1.Cl | 33.82 um | 0.01 µM |
| CCCCSc1oc(C)nc1[P+](c1ccccc1)(c1ccccc1)c1ccccc1 | 22.13 um | 0.0821 µM |
| CCC(=O)NC(c1ccccc1Cl)c1cc(Cl)c2cccnc2c1O (stereo not given) | 55.11 um | 1.01 µM |
| CCCc1c(C)nc2ccccc2c1O | 34.55 um | 0.279 µM |
| CC(C)(C)C1CCc2[nH]c3ccccc3c(=O)c2C1 (stereo not given) | 22.13 um | 0.0983 µM |
| CN1CCN(c2ccc(Nc3c4ccccc4nc4ccccc34)cc2)CC1 | 45.82 um | 0.547 µM |
| O=C(Nc1ccc(Oc2cccc(Oc3ccc(NC(=O)c4ccc(Br)o4)cc3)c2)cc1)c1ccc(Br)o1 | 18.79 um | 0.433 µM |
| CCN1/C(=C/c2ccc3ccccc3[n+]2CC)Sc2sc3ccccc3c21 | 32.77 um | 0.00621 µM |
| CCOC(=O)c1ccc2nc(-c3ccccc3)cc(O)c2c1 | 20.67 um | 0.02 µM |
| CCOC(=O)C1(CC)CC(C)(C(=O)C[n+]2cccc(Br)c2)OC1=O.[Br-] (stereo not given) | 178.59 um | > 10 µM |
| c1ccc2c(NCCc3c[nH]cn3)c3ccccc3nc2c1 | 110.22 um | 0.706 µM |
| c1ccc(-c2csc(Nc3nc4cc5c(cc4s3)OCO5)n2)nc1 | 34.44 um | 0.0789 µM |
| C=CC[N+]1(CC#Cc2cccc3ccccc23)CCCCC1.[Br-] | 80.06 um | 0.908 µM |
| Cc1oc2c(c1C(=O)NC1CCS(=O)(=O)C1)C(=O)c1ccccc1C2=O (stereo not given) | 17.54 um | 0.00229 µM |
| CCOC(=O)c1ccc(NCc2c(C)[nH]c3ccccc3c2=O)cc1 | 18.27 um | 0.137 µM |
| CCCCCc1c(C)c(C#N)c2nc3ccccc3n2c1NCCN(CC)CC | 74 um | 0.702 µM |
| CC(=O)Nc1ccc(-c2nc(-c3ccc(Oc4ccc(-c5[nH]c(-c6ccc(NC(C)=O)cc6)nc5-c5ccccc5)cc4)cc3)c(-c3ccccc3)[nH]2)cc1 | 112.31 um | > 3.73 µM |
| O=C1c2ccccc2C2=Nc3ccccc3SC(c3ccccc3F)C12 (stereo not given) | 28.6 um | 0.239 µM |
| CCC[n+]1cccc2ccc3cccnc3c21 | 43.42 um | 0.903 µM |
| CCCCOc1ccc(N(C(C)=O)C2=C(N3CCOCC3)C(=O)c3ccccc3C2=O)cc1 | 74.84 um | 1.79 µM |
| COC(=O)c1c(-c2c(Cl)cccc2Cl)noc1NC(=O)NN1CCCCC1 | 75.67 um | 0.647 µM |
| C[C@@H]1CCC[C@@H](C[C@H]2Cc3cc(O)cc(O)c3C(=O)O2)O1 | 41.96 um | 0.112 µM |
| CCCCCCCn1c2c(c(=N)c3ccccc31)CCC2.I | 23.59 um | 0.0765 µM |
| O=C(Nc1ccc(-c2ccc(Cl)cc2)cc1)c1cccs1 | 31.73 um | 0.151 µM |

— ChEMBL document CHEMBL1789904, “Imaging of Plasmodium liver stages to drive next-generation antimalarial drug discovery” (Science, 2011)
